Source: ChEMBL document CHEMBL4325889, “Natural products hybrids: 3,5,4'-Trimethoxystilbene-5,6,7-trimethoxyflavone chimeric analogs as potential cytotoxic agents against diverse human cancer cells” (Eur J Med Chem, 2019)

Columns and labels:
Type in all cases: functional
CCRF-CEM = assay: Growth inhibition of human CCRF-CEM cells at 10 uM after 48 hrs by SRB assay relative to control; conditions: read-out: GI
In short: (§1)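 Screened at the National Cancer Institute by the standard NCI protocol using the sulforhodamine B assay, which measures cellular protein. Single dose of 10 µM. Result is percent growth inhibition; values above 100% mean cell number fell below the initial population. Values are the average of duplicates.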

HL-60(TB) = assay: Growth inhibition of human HL-60(TB) cells at 10 uM after 48 hrs by SRB assay relative to control; conditions: HL-60, 48 h, read-out: GI
In short: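 Run at NCI under its standard single-dose protocol against a leukemia cell panel. Cells were exposed to 10 µM; growth was read by sulforhodamine B staining of cellular protein and expressed as % growth inhibition versus untreated control. Values above 100% mean the cell population fell below the starting count (cytocidal). Each value is the average of duplicates.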

K562 = assay: Growth inhibition of human K562 cells at 10 uM after 48 hrs by SRB assay relative to control; conditions: K562, 48 h, read-out: GI; in short: as §1
MOLT-4 = assay: Growth inhibition of human MOLT4 cells at 10 uM after 48 hrs by SRB assay relative to control; conditions: MOLT-4, 48 h, read-out: GI; in short: as §1
RPMI-8226 = assay: Growth inhibition of human RPMI8226 cells at 10 uM after 48 hrs by SRB assay relative to control; conditions: RPMI-8226, 48 h, read-out: GI; in short: as §1
A549 = assay: Growth inhibition of human A549 cells at 10 uM after 48 hrs by SRB assay relative to control; conditions: A549, 48 h, read-out: GI; in short: as §1
HOP-62 = assay: Growth inhibition of human HOP62 cells at 10 uM after 48 hrs by SRB assay relative to control; conditions: HOP-62, 48 h, read-out: GI; in short: as §1
NCI-H226 = assay: Growth inhibition of human NCI-H226 cells at 10 uM after 48 hrs by SRB assay relative to control; conditions: NCI-H226, 48 h, read-out: GI; in short: as §1
NCI-H23 = assay: Growth inhibition of human NCI-H23 cells at 10 uM after 48 hrs by SRB assay relative to control; conditions: NCI-H23, 48 h, read-out: GI; in short: as §1
NCI-H322M = assay: Growth inhibition of human NCI-H322M cells at 10 uM after 48 hrs by SRB assay relative to control; conditions: read-out: GI; in short: as §1
NCI-H460 = assay: Growth inhibition of human NCI-H460 cells at 10 uM after 48 hrs by SRB assay relative to control; conditions: NCI-H460, 48 h, read-out: GI; in short: as §1
NCI-H522 = assay: Growth inhibition of human NCI-H522 cells at 10 uM after 48 hrs by SRB assay relative to control; conditions: NCI-H522, 48 h, read-out: GI; in short: as §1
COLO 205 = assay: Growth inhibition of human COLO205 cells at 10 uM after 48 hrs by SRB assay relative to control; conditions: COLO 205, 48 h, read-out: GI; in short: as §1
HCC 2998 = assay: Growth inhibition of human HCC2998 cells at 10 uM after 48 hrs by SRB assay relative to control; conditions: HCC 2998, 48 h, read-out: GI; in short: as §1
SF-295 = assay: Growth inhibition of human SF295 cells at 10 uM after 48 hrs by SRB assay relative to control; conditions: SF-295, 48 h, read-out: GI; in short: as §1
SF-539 = assay: Growth inhibition of human SF539 cells at 10 uM after 48 hrs by SRB assay relative to control; conditions: SF-539, 48 h, read-out: GI; in short: as §1
SNB-75 = assay: Growth inhibition of human SNB75 cells at 10 uM after 48 hrs by SRB assay relative to control; conditions: SNB-75, 48 h, read-out: GI
In short: (§2)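 NCI screen against its human cancer cell line panel by the standard NCI protocol, SRB protein stain. Single dose of 10 μM. Percent growth inhibition versus control; values above 100% mean the cell population fell below the starting number. Each value is the mean of duplicates.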

LOX IMVI = assay: Growth inhibition of human LOXIMVI cells at 10 uM after 48 hrs by SRB assay relative to control; conditions: read-out: GI; in short: as §1
Malme-3M = assay: Growth inhibition of human MALME-3M cells at 10 uM after 48 hrs by SRB assay relative to control; conditions: read-out: GI; in short: as §1
MDA-MB-435 = assay: Growth inhibition of human MDA-MB-435 cells at 10 uM after 48 hrs by SRB assay relative to control; conditions: MDA-MB-435, 48 h, read-out: GI; in short: as §1
SK-MEL-28 = assay: Growth inhibition of human SK-MEL-28 cells at 10 uM after 48 hrs by SRB assay relative to control; conditions: SK-MEL-28, 48 h, read-out: GI; in short: as §1
UACC-257 = assay: Growth inhibition of human UACC257 cells at 10 uM after 48 hrs by SRB assay relative to control; conditions: UACC-257, 48 h, read-out: GI; in short: as §2
OVCAR-4 = assay: Growth inhibition of human OVCAR4 cells at 10 uM after 48 hrs by SRB assay relative to control; conditions: OVCAR-4, 48 h, read-out: GI; in short: as §1
NCI/ADR-RES = assay: Growth inhibition of human NCI/ADR-RES cells at 10 uM after 48 hrs by SRB assay relative to control; conditions: read-out: GI; in short: as §1
786-0 = assay: Growth inhibition of human 786-0 cells at 10 uM after 48 hrs by SRB assay relative to control; conditions: 786-0, 48 h, read-out: GI; in short: as §1
RXF 393 = assay: Growth inhibition of human RXF393 cells at 10 uM after 48 hrs by SRB assay relative to control; conditions: RXF 393, 48 h, read-out: GI; in short: as §1
SN12C = assay: Growth inhibition of human SN12C cells at 10 uM after 48 hrs by SRB assay relative to control; conditions: read-out: GI; in short: as §1
TK-10 = assay: Growth inhibition of human TK10 cells at 10 uM after 48 hrs by SRB assay relative to control; conditions: TK-10, 48 h, read-out: GI; in short: as §2
UO-31 = assay: Growth inhibition of human UO31 cells at 10 uM after 48 hrs by SRB assay relative to control; conditions: UO-31, 48 h, read-out: GI; in short: as §2
PC-3 = assay: Growth inhibition of human PC3 cells at 10 uM after 48 hrs by SRB assay relative to control; conditions: PC-3, 48 h, read-out: GI; in short: as §1
DU-145 = assay: Growth inhibition of human DU145 cells at 10 uM after 48 hrs by SRB assay relative to control; conditions: DU-145, 48 h, read-out: GI; in short: as §1
MCF7 = assay: Growth inhibition of human MCF7 cells at 10 uM after 48 hrs by SRB assay relative to control; conditions: MCF7, 48 h, read-out: GI; in short: as §1
Hs-578T = assay: Growth inhibition of human Hs 578T cells at 10 uM after 48 hrs by SRB assay relative to control; conditions: read-out: GI; in short: as §1
BT-549 = assay: Growth inhibition of human BT549 cells at 10 uM after 48 hrs by SRB assay relative to control; conditions: BT-549, 48 h, read-out: GI; in short: as §1

SMILES | inhibition of growth at 10 µM (CCRF-CEM) [%] | inhibition of growth at 10 µM (HL-60(TB)) [%] | inhibition of growth at 10 µM (K562) [%] | inhibition of growth at 10 µM (MOLT-4) [%] | inhibition of growth at 10 µM (RPMI-8226) [%] | inhibition of growth at 10 µM (A549) [%] | inhibition of growth at 10 µM (HOP-62) [%] | inhibition of growth at 10 µM (NCI-H226) [%] | inhibition of growth at 10 µM (NCI-H23) [%] | inhibition of growth at 10 µM (NCI-H322M) [%] | inhibition of growth at 10 µM (NCI-H460) [%] | inhibition of growth at 10 µM (NCI-H522) [%] | inhibition of growth at 10 µM (COLO 205) [%] | inhibition of growth at 10 µM (HCC 2998) [%] | inhibition of growth at 10 µM (SF-295) [%] | inhibition of growth at 10 µM (SF-539) [%] | inhibition of growth at 10 µM (SNB-75) [%] | inhibition of growth at 10 µM (LOX IMVI) [%] | inhibition of growth at 10 µM (Malme-3M) [%] | inhibition of growth at 10 µM (MDA-MB-435) [%] | also measured
COc1cc2oc(-c3cccc(C(=O)Nc4ccc5c(c4)OCO5)c3)cc(=O)c2c(OC)c1OC | 36.6 | 30.3 | 25.8 | 35.2 | 79.1 | 25.5 | 26.6 | 21.2 | 10.3 | 22.6 | 26.9 | 26.9 | 24.4 | 2.03 | 2.37 | 14.7 | -1.27 | 81.5 | 1.22 | 4.94 | inhibition of growth at 10 µM (SK-MEL-28): 20.4%; inhibition of growth at 10 µM (UACC-257): 5.96%; inhibition of growth at 10 µM (OVCAR-4): 3.72%; inhibition of growth at 10 µM (NCI/ADR-RES): 35.1%; inhibition of growth at 10 µM (786-0): 7.44%; inhibition of growth at 10 µM (RXF 393): 29%; inhibition of growth at 10 µM (SN12C): 30.8%; inhibition of growth at 10 µM (TK-10): 16.1%; inhibition of growth at 10 µM (UO-31): 41%; inhibition of growth at 10 µM (PC-3): 26.5%; inhibition of growth at 10 µM (DU-145): 18.7%; inhibition of growth at 10 µM (MCF7): 17.9%; inhibition of growth at 10 µM (Hs-578T): 14%; inhibition of growth at 10 µM (BT-549): 42.4%
COc1cccc(NC(=O)c2cccc(-c3cc(=O)c4c(O)c(OC)c(OC)cc4o3)c2)c1 | 34.7 | 17.5 | 16.9 | 24.2 | 53.6 | 26.6 | 37.5 | 41.5 | 25.4 | 12.9 | 31.4 | 59.8 | 24.3 | -3.54 | 17.6 | 20.7 | 1.94 | 36.8 | 12.3 | 22.6 | inhibition of growth at 10 µM (SK-MEL-28): 14.2%; inhibition of growth at 10 µM (UACC-257): 8.74%; inhibition of growth at 10 µM (OVCAR-4): 48%; inhibition of growth at 10 µM (NCI/ADR-RES): 25.8%; inhibition of growth at 10 µM (786-0): 14.2%; inhibition of growth at 10 µM (RXF 393): 25.8%; inhibition of growth at 10 µM (SN12C): 19%; inhibition of growth at 10 µM (TK-10): 6.27%; inhibition of growth at 10 µM (UO-31): 41.7%; inhibition of growth at 10 µM (PC-3): 39.3%; inhibition of growth at 10 µM (DU-145): 19.4%; inhibition of growth at 10 µM (MCF7): 13.2%; inhibition of growth at 10 µM (Hs-578T): 45.5%; inhibition of growth at 10 µM (BT-549): 30.5%
COc1cc(NC(=O)c2cccc(-c3cc(=O)c4c(O)c(OC)c(OC)cc4o3)c2)cc(OC)c1OC | 41.9 | 22 | 45.5 | 27.2 | 73 | 59.5 | 88.3 | 92.3 | 65.1 | 25.6 | 46.2 | 58.8 | 32.3 | 34 | 38.5 | 48.3 | 67.8 | 67 | 49 | 34.6 | inhibition of growth at 10 µM (SK-MEL-28): 22.6%; inhibition of growth at 10 µM (UACC-257): 33.9%; inhibition of growth at 10 µM (OVCAR-4): 41.4%; inhibition of growth at 10 µM (NCI/ADR-RES): 50.6%; inhibition of growth at 10 µM (786-0): 33.7%; inhibition of growth at 10 µM (RXF 393): 25%; inhibition of growth at 10 µM (SN12C): 37%; inhibition of growth at 10 µM (TK-10): 25.2%; inhibition of growth at 10 µM (UO-31): 65.7%; inhibition of growth at 10 µM (PC-3): 50.2%; inhibition of growth at 10 µM (DU-145): 42.8%; inhibition of growth at 10 µM (MCF7): 50.6%; inhibition of growth at 10 µM (Hs-578T): 104%; inhibition of growth at 10 µM (BT-549): 93%
COc1cc2oc(-c3cccc(NC(=O)c4ccc5c(c4)OCO5)c3)cc(=O)c2c(OC)c1OC | 112 | 65.4 | 82.6 | 97.1 | 154 | 48.7 | 45.6 | 34.3 | 47.1 | 56.5 | 72.8 | 63.3 | 31.9 | 46.9 | 46.1 | 43 | 32.6 | 60.5 | 23.6 | 46.7 | inhibition of growth at 10 µM (SK-MEL-28): 44.9%; inhibition of growth at 10 µM (UACC-257): 22.7%; inhibition of growth at 10 µM (OVCAR-4): 41.9%; inhibition of growth at 10 µM (NCI/ADR-RES): 42.4%; inhibition of growth at 10 µM (786-0): 80.5%; inhibition of growth at 10 µM (RXF 393): 53.5%; inhibition of growth at 10 µM (SN12C): 57.9%; inhibition of growth at 10 µM (TK-10): 38.4%; inhibition of growth at 10 µM (UO-31): 75.8%; inhibition of growth at 10 µM (PC-3): 112%; inhibition of growth at 10 µM (DU-145): 47.1%; inhibition of growth at 10 µM (MCF7): 56.4%; inhibition of growth at 10 µM (Hs-578T): 54.8%; inhibition of growth at 10 µM (BT-549): 58.6%
